In ChEMBL document CHEMBL2331350, “Conjugation to 4-aminoquinoline improves the anti-trypanosomal activity of Deferiprone-type iron chelators” (Bioorg Med Chem, 2013):
Calls of active or inactive are those of the source. No cut-off for these calls is given here.

Columns and labels:
Plasmodium falciparum = test: Antimalarial activity against Plasmodium falciparum ITG2G1; format: functional
Leishmania infantum [1] = test: Antileishmanial activity against Leishmania infantum MHOM/BR/1972/LD promastigotes after 48 hrs by MTT assay; format: functional
Trypanosoma brucei [2] = test: Antitrypanosomal activity against Trypanosoma brucei TC211 after 24 hrs by alamar blue assay; format: functional; details: TC211, 24 h
Outline: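 Bloodstream T. brucei TC211 in Baltz medium with 16.7% heat-inactivated FBS, seeded at 10⁴ cells/mL with compounds in DMSO (final 0.5%; DMSO-only controls). Alamar Blue added after 24 h, then 48 h incubation; absorbance 570 nm, reference 630 nm. Melarsoprol positive control; GI50 with 95% CI.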

[3] = Iron cheating activity assessed as pFe3+ value at pH 7.45 by spectrophotometry; format: functional
Outline: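 Automated spectrophotometric titration at 25 °C, 0.1 M KCl, pH 2–12 in 0.1-unit steps, 5 min equilibration for stability constants, 50 mm cuvette; […], total iron 1 mM; data fitted with pHab; pFe³⁺ defined at 10⁻⁶ M metal and 10⁻⁵ M ligand.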

Trypanosoma brucei [4] = test: Iron cheating activity in Trypanosoma brucei bloodstream forms assessed as increase in fluorescein-labeled transferrin at 25 uM in presence of 16.7% heat inactivated FBS after 24 hrs by flow cytometry relative to untreated control; format: functional
Outline: (§1)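 Bloodstream T. brucei (5 × 10⁵/mL) exposed 24 h in Baltz medium/16.7% heat-inactivated FBS to 50 µM chelator, 25 µM DFO or DMSO control. Washed cells then given 50 µg/mL fluorescein-transferrin in Baltz/2% BSA for 2 h, washed, fixed in 2% formaldehyde/0.05% glutaraldehyde, analysed by flow cytometry.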

[5] = Cytotoxicity against human HL60 cells by alamar blue assay; format: cell-based, HL-60
Outline: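 HL-60 cells in RPMI 1640 with 2 mM L-glutamine and 16.7% FBS at 37 °C, 5% CO2, seeded at 10⁵ cells/mL. Viability with Alamar Blue read as in the T. brucei assay (570 nm, reference 630 nm); GI50.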

[6] = Cytotoxicity against human K562 cells; format: cell-based
[7] = Lipophilicity, log P of the compound; format: physicochemical; details: octanol/water
[8] = Selectivity index, ratio of GI50 for human HL60 cells to GI50 for Leishmania infantum MHOM/BR/1972/LD promastigotes; format: toxicity, cell-based, HL-60; details: read-out: RatioGI50
[9] = Selectivity index, ratio of GI50 for human HL60 cells to GI50 for Trypanosoma brucei TC211; format: toxicity, cell-based, HL-60; details: read-out: RatioGI50
[10] = Selectivity index, ratio of GI50 for human HL60 cells to GI50 for Trypanosoma cruzi trypomastigotes; format: toxicity, cell-based, HL-60; details: read-out: RatioGI50
Trypanosoma cruzi [11] = test: Antitrypanosomal activity against Trypanosoma cruzi trypomastigotes after 24 hrs by MTT assay relative to Deferiprone; format: functional
Leishmania infantum [12] = test: Antileishmanial activity against Leishmania infantum MHOM/BR/1972/LD intracellular amastigotes at 60 uM after 120 hrs by light microscopy
[13] = Selectivity index, ratio of GI50 for human K562 cells to GI50 for Plasmodium falciparum ITG2G1; format: toxicity, cell-based; details: read-out: RatioGI50
Trypanosoma cruzi [14] = test: Antitrypanosomal activity against Trypanosoma cruzi trypomastigotes after 24 hrs by MTT assay; format: functional
Outline: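 T. cruzi trypomastigotes counted by hemocytometer, seeded at 1 × 10⁶ per well; compounds up to 100 µM for 24 h at 37 °C, 5% CO2. Viability from MTT conversion to formazan. Benznidazole positive control; GI50 with 95% CI.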

Trypanosoma cruzi [15] = test: Antitrypanosomal activity against Trypanosoma cruzi trypomastigotes after 24 hrs by MTT assay relative to Chloroquine; format: functional
Trypanosoma brucei [16] = test: Antitrypanosomal activity against Trypanosoma brucei TC211 after 24 hrs by alamar blue assay relative to Chloroquine; format: functional
Trypanosoma brucei [17] = test: Antitrypanosomal activity against Trypanosoma brucei TC211 after 24 hrs by alamar blue assay relative to Deferiprone; format: functional
Trypanosoma brucei [18] = test: Iron cheating activity in Trypanosoma brucei bloodstream forms assessed as increase in fluorescein-labeled transferrin at 50 uM in presence of 16.7% heat inactivated FBS after 24 hrs by flow cytometry relative to untreated control; format: functional; outline: as §1
Trypanosoma brucei [19] = test: Antitrypanosomal activity against Trypanosoma brucei TC211 after 24 hrs in presence of FeCl3 by alamar blue assay; format: functional, organism-based

**Q.** For `CC(=O)N(O)CCCCCNC(=O)CCC(=O)N(O)CCCCCNC(=O)CCC(=O)N(O)CCCCCN` [DEFEROXAMINE], which GI50 (Plasmodium falciparum) is on record?
**A.** The GI50 was 28 µM.

**Q.** What about the GI50 (Leishmania infantum [1]) of the same compound?
**A.** Its GI50 is 150 µM.

**Q.** And the GI50 (Trypanosoma brucei [2])?
**A.** Its GI50 is 2.9 µM.

**Q.** What about the Activity [3] of the same compound?
**A.** Its Activity is 26.6.

**Q.** What about the “fold change (FC)” value (Trypanosoma brucei [4]) of the same compound?
**A.** Its value is 2.

**Q.** What about the GI50 [5] of the same compound?
**A.** Its GI50 is 18.4 µM.

**Q.** What about the GI50 [6] of the same compound?
**A.** The GI50 was 33.1 µM.

**Q.** For `Cc1c(O)c(=O)ccn1CCCNc1ccnc2cc(Cl)ccc12`, which logP [7] is on record?
**A.** Its logP is 1.32.

**Q.** Which results are given for `Cc1c(O)c(=O)ccn1CCCCNc1ccnc2cc(Cl)ccc12`?
**A.** selectivity ratio [8]: 2; GI50 (Plasmodium falciparum): 2.4 µM; selectivity ratio [9]: 13; selectivity ratio [10]: 8; GI50 (Leishmania infantum [1]): 27.1 µM; Ratio (Trypanosoma cruzi [11]): >15; Activity (Leishmania infantum [12]): inactive; GI50 (Trypanosoma brucei [2]): 3.8 µM; logP [7]: 1.4; selectivity ratio [13]: 16; GI50 (Trypanosoma cruzi [14]): 6.5 µM; Ratio (Trypanosoma cruzi [15]): 4; Ratio (Trypanosoma brucei [16]): 4; GI50 [5]: 50.3 µM; GI50 [6]: 38.2 µM; Ratio (Trypanosoma brucei [17]): >25

**Q.** For `CCCCCCCCCCn1ccc(=O)c(O)c1C`, which selectivity ratio [8] is on record?
**A.** Its selectivity ratio is 9.

**Q.** What about the selectivity ratio [9] of the same compound?
**A.** Its selectivity ratio is 5.

**Q.** What about the selectivity ratio [10] of the same compound?
**A.** The selectivity ratio was 8.

**Q.** And the GI50 (Leishmania infantum [1])?
**A.** Its GI50 is 0.7 µM.

**Q.** What about the GI50 (Trypanosoma brucei [2]) of the same compound?
**A.** The GI50 was 1.4 µM.

**Q.** And the GI50 (Trypanosoma cruzi [14])?
**A.** Its GI50 is 0.8 µM.

**Q.** And the GI50 [5]?
**A.** The GI50 was 6.3 µM.

**Q.** With `O=C(Cn1ccnc1[N+](=O)[O-])NCc1ccccc1` [BENZNIDAZOLE] as the compound, how does the GI50 (Trypanosoma cruzi [14]) read?
**A.** Its GI50 is 441 µM.

**Q.** Which GI50 (Plasmodium falciparum) does the source give for `Cc1c(O)c(=O)ccn1C` [DEFERIPRONE] here?
**A.** Its GI50 is 67 µM.

**Q.** What about the GI50 (Leishmania infantum [1]) of the same compound?
**A.** Its GI50 is > 100 µM.

**Q.** What about the GI50 (Trypanosoma brucei [2]) of the same compound?
**A.** Its GI50 is > 100 µM.

**Q.** What about the Activity [3] of the same compound?
**A.** Its Activity is 19.3.

**Q.** What about the GI50 (Trypanosoma cruzi [14]) of the same compound?
**A.** Its GI50 is > 100 µM.

**Q.** What about the GI50 [5] of the same compound?
**A.** The GI50 was > 100 µM.

**Q.** With `CCN(CC)CCCC(C)Nc1ccnc2cc(Cl)ccc12` (configuration not stated) [CHLOROQUINE] as the compound, how does the GI50 (Leishmania infantum [1]) read?
**A.** Its GI50 is 3.7 µM.

**Q.** And the GI50 (Trypanosoma brucei [2])?
**A.** The GI50 was 15.6 µM.

**Q.** What about the GI50 (Trypanosoma cruzi [14]) of the same compound?
**A.** Its GI50 is 22.2 µM.

**Q.** What does the source list for `Cc1c(O)c(=O)ccn1CCNc1ccnc2cc(Cl)ccc12`?
**A.** GI50 (Plasmodium falciparum): 7 µM; logP [7]: 1.08; selectivity ratio [13]: 26; GI50 [6]: 182 µM

**Q.** For `C[C@@H]1[C@H](O)[C@@H](C)/C=C/C=C/C=C/C=C/C=C/C=C/C=C/[C@H](O[C@@H]2O[C@H](C)[C@@H](O)[C@H](N)[C@@H]2O)C[C@@H]2O[C@](O)(C[C@@H](O)C[C@@H](O)[C@H](O)CC[C@@H](O)C[C@@H](O)CC(=O)O[C@H]1C)C[C@H](O)[C@H]2C(=O)O` [AMPHOTERICIN B], which GI50 (Leishmania infantum [1]) is on record?
**A.** Its GI50 is 0.17 µM.

**Q.** Which selectivity ratio [8] does the source give for `CCCCCCCCn1ccc(=O)c(O)c1C` here?
**A.** The selectivity ratio was 4.

**Q.** And the selectivity ratio [9]?
**A.** The selectivity ratio was 3.

**Q.** What about the selectivity ratio [10] of the same compound?
**A.** The selectivity ratio was 4.

**Q.** And the GI50 (Leishmania infantum [1])?
**A.** The GI50 was 3.2 µM.

**Q.** What about the GI50 (Trypanosoma brucei [2]) of the same compound?
**A.** The GI50 was 3.6 µM.

**Q.** What about the GI50 (Trypanosoma cruzi [14]) of the same compound?
**A.** The GI50 was 3 µM.

**Q.** What about the GI50 [5] of the same compound?
**A.** The GI50 was 11.2 µM.

**Q.** Which GI50 (Trypanosoma brucei [2]) does the source give for `Nc1nc(N)nc(Nc2ccc([As]3SCC(CO)S3)cc2)n1` (configuration not stated) [MELARSOPROL] here?
**A.** Its GI50 is 0.0038 µM.

**Q.** Which GI50 (Leishmania infantum [1]) does the source give for `NCCCCNc1ccnc2cc(Cl)ccc12` here?
**A.** The GI50 was 42.4 µM.

**Q.** What about the GI50 (Trypanosoma brucei [2]) of the same compound?
**A.** Its GI50 is 15.8 µM.

**Q.** And the GI50 (Trypanosoma cruzi [14])?
**A.** The GI50 was 46.3 µM.

**Q.** And the GI50 [5]?
**A.** The GI50 was > 100 µM.

**Q.** With `Cc1c(O)c(=O)ccn1CCCCNc1ccnc2ccccc12` as the compound, how does the GI50 (Plasmodium falciparum) read?
**A.** Its GI50 is 1.6 µM.

**Q.** What about the selectivity ratio [9] of the same compound?
**A.** The selectivity ratio was > 13.

**Q.** And the GI50 (Leishmania infantum [1])?
**A.** Its GI50 is > 100 µM.

**Q.** And the GI50 (Trypanosoma brucei [2])?
**A.** Its GI50 is 7.6 µM.

**Q.** What about the logP [7] of the same compound?
**A.** The logP was 1.25.

**Q.** And the selectivity ratio [13]?
**A.** The selectivity ratio was 17.

**Q.** And the GI50 (Trypanosoma cruzi [14])?
**A.** The GI50 was > 100 µM.

**Q.** What about the “fold change (FC)” value (Trypanosoma brucei [18]) of the same compound?
**A.** Its value is 1.6.

**Q.** And the Activity (Trypanosoma brucei [19])?
**A.** Its Activity is “inactive”.

**Q.** What about the GI50 [5] of the same compound?
**A.** The GI50 was > 100 µM.

**Q.** And the GI50 [6]?
**A.** The GI50 was 27.1 µM.

**Q.** Which results are given for `Cc1c(O)c(=O)ccn1CCN`?
**A.** GI50 (Leishmania infantum [1]): > 100 µM; GI50 (Trypanosoma brucei [2]): > 100 µM; GI50 (Trypanosoma cruzi [14]): > 100 µM; GI50 [5]: 111 µM

**Q.** For `Cc1cc(NCCCCn2ccc(=O)c(O)c2C)c2ccccc2n1`, which GI50 (Plasmodium falciparum) is on record?
**A.** The GI50 was 9 µM.

**Q.** What about the Activity [3] of the same compound?
**A.** Its Activity is 21.1.

**Q.** What about the logP [7] of the same compound?
**A.** The logP was -0.48.

**Q.** What about the selectivity ratio [13] of the same compound?
**A.** The selectivity ratio was 23.

**Q.** What about the GI50 [6] of the same compound?
**A.** Its GI50 is 204 µM.

**Q.** Which results are given for `Cc1cc(NC(=O)CCCn2ccc(=O)c(O)c2C)c2ccccc2n1`?
**A.** GI50 (Plasmodium falciparum): 6 µM; logP [7]: 1.28; selectivity ratio [13]: 21; GI50 [6]: 128 µM
